The values that follow come from ChEMBL document CHEMBL3232847, “Discovery of 6-phenylpyrimido[4,5-b][1,4]oxazines as potent and selective acyl CoA:diacylglycerol acyltransferase 1 (DGAT1) inhibitors with in vivo efficacy in rodents” (J Med Chem, 2014).

Active and inactive are the calls of the source. No cut-off for these calls is given here.

Data set [1] can be described thus: Oral bioavailability in beagle dog at 5 mg/kg. The class given is ADME, organism-based, Canis lupus familiaris. The conditions noted are these: in vivo.
The test system of data set [2] is Mus musculus. The experiment in a line: Reduction in plasma triglyceride level in C57BL/6J mouse at 0.3 mg/kg, po treated 30 mins prior to olive oil administration measured 3 hrs post olive oil administration relative to vehicle-treated control. Further details: scale not given: the % may be the effect or the level left. The class given is functional. The method, boiled down: (§1)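 Animals received vehicle or compound by oral gavage, then olive oil (5 mL/kg) by oral gavage 30 min later. Plasma triglycerides were measured before dosing and 3 h after the oil. The read-out was the change in TG from pre-dose, compared with vehicle-treated animals.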

The subject of data set [3] is Rattus norvegicus. The experiment in a line: Reduction in plasma triglyceride level in Sprague-Dawley rat at 0.3 mg/kg, po treated 30 mins prior to olive oil administration measured 3 hrs post olive oil administration relative to vehicle-treated control. The class given is functional. The arrangement: scale not given: the % may be the effect or the level left. The method, boiled down:
as §1

Data set [4] addresses T1, Voltage-gated inwardly rectifying potassium channel KCNH2 (Homo sapiens, UniProt Q12809). The experiment in a line: Inhibition of human ERG by patch clamp assay. In general terms: In patch-clamp work, channel activity is measured electrically.
The test system of data set [5] is Rattus norvegicus. The experiment in a line: Toxicity in Sprague-Dawley rat assessed as sebaceous gland atrophy at 100 mg/kg, po by 14-day multiple-dose toxicity study. The class given is organism-based. The arrangement: dose 100 mg/kg, route oral. The following applies: in vivo. The essentials: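 Sprague−Dawley rats were dosed po once daily for 14 days. Clinical and histopathological findings were assessed, and plasma AUC was recorded for each dose.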

Data set [6] can be described thus: Drug metabolism in cynomolgus monkey liver S9 fraction assessed as 2-hydroxy compound formation by MS/MS analysis. The class given is ADME, subcellular, Macaca fascicularis.
Data set [7] has as its target T2, Diacylglycerol O-acyltransferase 2 (Homo sapiens) (UniProt Q96PD7).
T2 sequence (whole entry): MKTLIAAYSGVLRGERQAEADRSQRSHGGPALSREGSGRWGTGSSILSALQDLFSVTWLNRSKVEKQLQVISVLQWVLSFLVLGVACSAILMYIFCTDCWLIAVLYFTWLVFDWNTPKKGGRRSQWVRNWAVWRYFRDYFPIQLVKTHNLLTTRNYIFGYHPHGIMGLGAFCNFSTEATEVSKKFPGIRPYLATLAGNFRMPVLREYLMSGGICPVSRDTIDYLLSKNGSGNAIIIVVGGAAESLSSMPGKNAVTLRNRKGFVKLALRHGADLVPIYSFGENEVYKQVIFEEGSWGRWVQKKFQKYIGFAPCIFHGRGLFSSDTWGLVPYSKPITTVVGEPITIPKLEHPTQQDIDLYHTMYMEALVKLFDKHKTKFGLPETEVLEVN
The data set is described as follows: Inhibition of human liver flag-tagged DGAT2 expressed in baculovirus infected insect cells up to 10 uM after 2 hrs by SPA.

The species named for data set [8] is Mus musculus. The data set is described as follows: Inhibition of mouse liver microsomal GPAT up to 10 uM by TLC technique in presence of glycerol-3-phosphate and [14C] palmitoyl CoA. (Liver microsomes are a subcellular fraction often used to study metabolism.)
Data set [9] is described as follows: AUC in CD1 mouse at 2 mg/kg, po. Further details: dose 2 mg/kg, route oral. The class given is ADME, organism-based. The conditions noted are these: plasma.
Data set [10] can be described thus: Inhibition of rat small intestine microsomal MGAT by TLC technique in presence of monoacylglycerol and [14C] palmitoyl CoA. The class given is microsomes.
The test system of data set [11] is Mus musculus. The data set is described as follows: Reduction in plasma triglyceride level in po dosed C57BL/6J mouse compound treated 30 mins prior to olive oil administration measured 3 hrs post olive oil administration relative to vehicle-treated control. The class given is functional, organism-based. The method, boiled down: as §1
The target in data set [12] is T1, Voltage-gated inwardly rectifying potassium channel KCNH2. The experiment in a line: Inhibition of human ERG up to 5 uM by patch clamp assay.
A short description of data set [13]: Volume of distribution at steady state in beagle dog at 0.2 mg/kg, iv. The arrangement: dose 0.2 mg/kg, route intravenous. The following applies: in vivo, read-out: Vdss. The class given is ADME, organism-based, Canis lupus familiaris.
A short description of data set [14]: AUC in beagle dog at 2 mg/kg, po. The class given is ADME, organism-based, Canis lupus familiaris. The arrangement: dose 2 mg/kg, route oral. The conditions noted are these: plasma.
Data set [15] is described as follows: AUC in Sprague-Dawley rat at 10 mg/kg, po qd. The class given is ADME, organism-based. The arrangement: dose 10 mg/kg, route oral. The following applies: plasma. The essentials:
(§2)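 Sprague-Dawley rats dosed orally once daily for 14 days in a multiple-dose toxicity study at 10, 30 or 100 mg/kg. Plasma exposure was reported as AUC, and clinical and histopathological findings were recorded.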

A short description of data set [16]: AUC in Sprague-Dawley rat at 30 mg/kg, po qd. The arrangement: dose 30 mg/kg, route oral. The conditions noted are these: plasma. The class given is ADME, organism-based. The essentials:
as §2

T1 sequence (Q12809 whole entry): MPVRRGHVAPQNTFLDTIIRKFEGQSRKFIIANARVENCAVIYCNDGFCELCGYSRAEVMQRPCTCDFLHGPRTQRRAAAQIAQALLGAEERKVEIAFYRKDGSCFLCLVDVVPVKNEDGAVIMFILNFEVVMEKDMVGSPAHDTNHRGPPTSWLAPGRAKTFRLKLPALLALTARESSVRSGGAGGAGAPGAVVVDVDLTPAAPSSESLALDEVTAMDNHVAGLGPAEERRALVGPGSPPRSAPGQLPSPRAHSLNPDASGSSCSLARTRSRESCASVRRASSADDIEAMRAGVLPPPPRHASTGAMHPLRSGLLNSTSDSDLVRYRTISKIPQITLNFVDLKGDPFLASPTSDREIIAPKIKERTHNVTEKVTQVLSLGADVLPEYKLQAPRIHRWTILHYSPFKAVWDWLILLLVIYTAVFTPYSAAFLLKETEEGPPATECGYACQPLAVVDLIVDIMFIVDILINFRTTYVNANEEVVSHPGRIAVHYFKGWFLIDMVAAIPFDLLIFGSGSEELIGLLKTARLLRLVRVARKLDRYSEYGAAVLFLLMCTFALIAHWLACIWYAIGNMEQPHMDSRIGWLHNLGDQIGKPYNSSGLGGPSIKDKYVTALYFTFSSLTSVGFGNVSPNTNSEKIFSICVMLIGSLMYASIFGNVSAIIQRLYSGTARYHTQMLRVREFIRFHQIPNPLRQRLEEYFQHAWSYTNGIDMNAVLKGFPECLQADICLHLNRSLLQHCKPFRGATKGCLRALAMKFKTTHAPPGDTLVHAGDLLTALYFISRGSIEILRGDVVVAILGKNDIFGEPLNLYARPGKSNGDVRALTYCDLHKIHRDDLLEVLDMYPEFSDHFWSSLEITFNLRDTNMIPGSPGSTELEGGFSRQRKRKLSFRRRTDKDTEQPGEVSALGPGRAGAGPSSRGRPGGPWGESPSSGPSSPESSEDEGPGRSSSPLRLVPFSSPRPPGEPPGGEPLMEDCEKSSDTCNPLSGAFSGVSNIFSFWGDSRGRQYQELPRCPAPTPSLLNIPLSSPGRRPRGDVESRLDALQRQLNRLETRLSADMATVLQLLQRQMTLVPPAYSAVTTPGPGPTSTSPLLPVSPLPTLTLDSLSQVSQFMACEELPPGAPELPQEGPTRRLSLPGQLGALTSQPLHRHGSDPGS

Take `CC1(C)Oc2ncnc(N)c2N=C1c1ccc([C@H]2CC[C@H](CC(=O)O)CC2)cc1`: the bioavailability – broadly, dose-corrected exposure relative to a reference, in per cent – in data set [1] turned out to be 64%. In addition, the Activity with Mus musculus [2] is given as 93%; in the data set with Rattus norvegicus [3] it was 88%; in the data set with Rattus norvegicus [5] it was “Toxic”. In addition, the IC50 (usually the midpoint of a concentration-inhibition curve) in data set [4] is more than 10 µM. Also, the Drug metabolism result in data set [6] was “metabolite_detected”. For the same compound, the inhibition entry (in data set [7]; in the data set filed under Mus musculus [8]) was “inactive” throughout. Also, the AUC (in general, the area under the concentration-time curve, a measure of exposure) in data set [9] was found to be 6690 ng·h/mL.

For the compound `CC1(C)Oc2nc(C(F)(F)F)nc(N)c2N=C1c1ccc2c(c1)CC[C@]21CC[C@@H](CC(=O)O)CC1`, the IC50 in data set [10] is more than 10 µM. Besides, in the data set with Mus musculus [11], the Activity result is “Dose-dependent effect”. Besides, the “inhibition (INH)” value in [12] is on record as “Not Active”. Besides, the Vd in [13] was found to be 0.21 L/kg. Also, the AUC was determined as 3180 ng·h/mL in data set [14], 11 µM·h in data set [15] and 78 µM·h in data set [16].
